Source: PubChem (Broad Institute)
IDH1 mut inh: IDH1 R132H (human) inhibition; O75874; IDH1 R132H reductase, diaphorase/resazurin fluorescence, 60 min; inhibition, % at 10 µM; hit rate 0.18% among 70,000; in the data active = inhibition above about 34%; inconclusive = no clear call, values can overlap the other calls; inactive = below about 11%;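 note: 0% = DMSO and 100% = no enzyme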
Target sequence (O75874 whole entry R132H): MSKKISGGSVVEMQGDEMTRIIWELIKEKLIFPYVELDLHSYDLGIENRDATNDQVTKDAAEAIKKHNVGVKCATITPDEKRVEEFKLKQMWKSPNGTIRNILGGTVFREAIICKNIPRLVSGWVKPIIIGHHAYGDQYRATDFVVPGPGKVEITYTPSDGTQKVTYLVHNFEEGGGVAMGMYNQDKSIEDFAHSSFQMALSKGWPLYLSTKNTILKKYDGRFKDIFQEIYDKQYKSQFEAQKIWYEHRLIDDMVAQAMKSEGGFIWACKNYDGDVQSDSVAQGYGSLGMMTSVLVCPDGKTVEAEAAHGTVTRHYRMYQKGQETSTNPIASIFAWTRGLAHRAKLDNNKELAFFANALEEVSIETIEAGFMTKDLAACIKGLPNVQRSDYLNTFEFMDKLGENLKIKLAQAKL
T cruzi growth-1: inhibitors of T. cruzi proliferation; AID 624255; T. cruzi beta-gal in NIH3T3, GalScreen luminescence, 90 h; hit rate 5.9% among 77,000; inhibition, % at 8.34 µM;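 active = mean inhibition above about 93%, with at least 55% of replicates each passing it, limit read from the data, passing the limit was not always enough; inconclusive = only one of those two conditions holds; inactive = neither condition holds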
KDM4C inh: blocks human GASC-1 (KDM4C) demethylase activity; inhibition, % at 12.5 µM; hit rate 0.15% among 96,000; GST-KDM4C 2-372, H3K9me3 peptide, LANCE TR-FRET; AID 720574;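 active = mean replicate inhibition above about 25%, with at least 55% of replicates also reaching it, limit read from the data, passing the limit was not always enough; inconclusive = only one of those two conditions met; inactive = neither condition met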
Target sequence (Q9H3R0 2-372 limits assumed): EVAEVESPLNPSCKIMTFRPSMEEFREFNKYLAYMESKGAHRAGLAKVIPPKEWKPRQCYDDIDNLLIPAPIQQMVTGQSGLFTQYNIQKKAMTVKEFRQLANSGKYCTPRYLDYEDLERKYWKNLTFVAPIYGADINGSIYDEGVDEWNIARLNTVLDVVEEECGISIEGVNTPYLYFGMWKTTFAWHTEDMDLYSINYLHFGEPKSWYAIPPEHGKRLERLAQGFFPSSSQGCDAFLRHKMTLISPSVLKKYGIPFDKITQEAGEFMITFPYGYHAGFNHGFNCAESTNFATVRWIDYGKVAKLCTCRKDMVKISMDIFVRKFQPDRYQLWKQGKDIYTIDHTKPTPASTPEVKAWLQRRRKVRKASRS
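Compound: one test concentration per compound; Material: GST-GASC-1 enzyme fragment 2-372; Amount: GASC-1 enzyme at 10 nM final in reaction; Also added: H3K9me3 peptide substrate, Fe(II), 2-oxoglutarate; Technique: LANCE TR-FRET; Times: 30 min demethylation and 1 h detection at room temperature.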
T cruzi growth-2: inhibitors of T. cruzi proliferation; AID 651739; inhibition, % at 8.35 µM; T. cruzi beta-gal in NIH3T3, GalScreen luminescence, 90 h; shares compounds with T cruzi growth-1; hit rate 72% among 5,600;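 active = mean replicate inhibition above about 95% and at least 55% of replicates individually reaching it, limit read from the data; inconclusive = only one of the two criteria is met; inactive = neither criterion is met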
T cruzi growth-3: inhibitors of T. cruzi proliferation | shares compounds with T cruzi growth-1 | T. cruzi beta-gal in NIH3T3, GalScreen luminescence, 90 h | inhibition, % at 2.09 µM | hit rate 21% among 5,600 | AID 651740;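 active = mean inhibition above about 95%, with at least 55% of replicates also reaching it, limit read from the data; inconclusive = meets just one of the two conditions; inactive = meets neither condition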;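 note: plate controls were neutral control median for no effect and positive control median for full effect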
3T3 cytotox: kills mouse NIH/3T3 fibroblasts. shares compounds with T cruzi growth-1. NIH/3T3 viability, CellTiter-Glo ATP luminescence, 90 h. cytotoxicity (signal decrease), % at 8.35 µM. AID 651742. hit rate 14% among 5,600;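 active = mean signal decrease across replicates above about 35% based on untreated-well scatter, with enough replicates individually passing, limit read from the data; inconclusive = no rule stated though some were filed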;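 note: 0% = median of neutral control wells and 100% = median of positive control wells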
NIH3T3 tox 2: kills mouse NIH/3T3 fibroblasts. inhibition, % at 24.9 µM. NIH/3T3 viability, CellTiter-Glo ATP luminescence, 90 h. shares compounds with T cruzi growth-1. hit rate 56% among 5,600;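 active = mean loss of cell viability signal at or above a set limit, and enough replicates individually reaching it; inconclusive = meets only the mean limit or only the replicate share; inactive = meets neither condition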;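 note: 0% = median of neutral control wells and 100% = median of positive control wells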
Numbers without * were called inactive; ? = inconclusive; nt = no result shown. The full list was thinned out, with hits kept by preference.

SMILES | IDH1 mut inh | T cruzi growth-1 | KDM4C inh | T cruzi growth-2 | T cruzi growth-3 | 3T3 cytotox | NIH3T3 tox 2
C[C@@H]1CN([C@@H](C)CO)C(=O)c2cc(NS(C)(=O)=O)ccc2O[C@@H](C)CCCCO[C@@H]1CN(C)C(=O)Nc1ccc(C(F)(F)F)cc1 | 1 | nt | -1 | nt | nt | nt | nt
COc1ccc(NC(=O)CCc2nc(-c3ccccc3)no2)cc1 | 0 | nt | nt | nt | nt | nt | nt
C[C@H](CO)N1C[C@H](C)[C@@H](CN(C)Cc2ccc(-c3ccccc3)cc2)Oc2ccc(NC(=O)CCN3CCOCC3)cc2CC1=O | 1 | 99* | 0 | 114* | 54 | 13 | 105*
O=S(=O)(c1ccccc1)N1CC[C@H]2[C@H](CO)Nc3ccc(C#Cc4cccc(F)c4)cc3[C@H]21 | nt | nt | -8 | nt | nt | nt | nt
N#C[C@@H]1[C@@H](c2ccc(C#Cc3ccccc3F)cc2)[C@H](CO)N1C(=O)C1CC1 | nt | 104* | -3 | 103* | 93 | 10 | 19
COc1ccccc1C#Cc1ccc([C@H]2[C@@H](CO)N3CCCCN(C(=O)C4CCC4)C[C@H]23)cc1 | nt | 92 | -2 | nt | nt | nt | nt
O=C(C[C@@H]1CC[C@@H]2[C@H](COC[C@@H](O)CN2C(=O)Nc2ccc(Cl)c(Cl)c2)O1)NCc1ccc(Cl)c(Cl)c1 | nt | 109* | 0 | 91 | 97* | 3 | 90*
Cc1ccc(S(=O)(=O)N(C)C[C@H]2OCCCC[C@@H](C)Oc3ccc(NS(=O)(=O)c4cccs4)cc3C(=O)N([C@@H](C)CO)C[C@H]2C)cc1 | 2 | 103* | -1 | 112* | 63 | -10 | -18
CO[C@H](CN(C)S(=O)(=O)c1ccc(F)cc1)[C@H](C)CN([C@@H](C)CO)S(=O)(=O)c1cccc(Cl)c1 | 0 | 91 | -1 | nt | nt | nt | nt
O=C1CC(c2cccs2)Cc2nc(NCCN3CCOCC3)ncc21 (stereo not given) | 0 | nt | nt | nt | nt | nt | nt
Cc1ccc(-n2c(C)nnc2SCC(=O)Nc2c(C)cccc2C)cc1C | 1 | nt | nt | nt | nt | nt | nt
Cc1ccc(NC(=O)CSc2nc3c(c(C(F)(F)F)n2)CCCC3)cc1C | 0 | nt | nt | nt | nt | nt | nt
CCOc1ccccc1NC(=O)CSc1ncnc2sc(C)c(C)c12 | -1 | nt | nt | nt | nt | nt | nt
OC[C@@H]1[C@H](c2ccc(C3=CCCC3)cc2)[C@H]2CN(Cc3cccnc3)CCCCN12 | nt | 99 | 2 | nt | nt | nt | nt
C[C@@H]1CN([C@@H](C)CO)C(=O)c2cc(NC(=O)Nc3ccc(C(F)(F)F)cc3)ccc2O[C@@H](C)CCCCO[C@H]1CN(C)S(=O)(=O)c1ccc(Cl)cc1 | 0 | 103* | 1 | 110* | 109* | -15 | 15
C[C@H]1CN([C@@H](C)CO)C(=O)c2cc(NS(=O)(=O)c3cn(C)cn3)ccc2O[C@@H]1CN(C)S(=O)(=O)c1ccc(Cl)cc1 | nt | 8 | 3 | nt | nt | nt | nt
C[C@@H]1CN([C@@H](C)CO)S(=O)(=O)c2ccc(-c3ccncc3)cc2O[C@H]1CN(C)C(=O)CC1CC1 | 1 | 118* | 5 | 84 | 86 | 3 | ?
OC[C@H]1[C@H](c2ccc(-c3cccc(F)c3)cc2)[C@H]2CN(Cc3cncnc3)CCCCN21 | nt | 94* | 1 | 92 | -5 | 15 | 105*
Cc1ccc(S(=O)(=O)N2CC[C@@H]3[C@H](CO)Nc4ccc(C#Cc5cccc(F)c5)cc4[C@@H]32)cc1 | nt | 71 | -1 | nt | nt | nt | nt
CN(C)C(=O)c1cccc(-c2ccc3c(c2)[C@@H]2[C@@H](CCN2C(=O)Cc2ccccn2)[C@@H](CO)N3C)c1 | nt | 27 | 2 | nt | nt | nt | nt
Cc1noc(C)c1S(=O)(=O)Nc1ccc2c(c1)C(=O)N([C@@H](C)CO)C[C@H](C)[C@H](CN(C)Cc1ccc(C(F)(F)F)cc1)OCCCC[C@@H](C)O2 | 4 | 101* | 8 | 104* | 86 | -4 | 3
O=c1[nH]c(=S)c2c(n1N1CCOCC1)CCC2 | 0 | nt | nt | nt | nt | nt | nt
Cc1ccc(S(=O)(=O)N(C)C[C@H]2OCCCC[C@@H](C)Oc3ccc(NC(=O)Nc4ccc5c(c4)OCO5)cc3C(=O)N([C@H](C)CO)C[C@@H]2C)cc1 | nt | nt | 0 | nt | nt | nt | nt
C[C@H](O)C#Cc1ccc2c(c1)O[C@@H](CN(C)Cc1ccncc1)[C@@H](C)CN([C@@H](C)CO)S2(=O)=O | 2 | 66 | 0 | nt | nt | nt | nt
C[C@H](CO)N1C[C@H](C)[C@H](CN(C)Cc2ccncc2)Oc2ncc(/C=C/c3ccccc3)cc2C1=O | 0 | 61 | 0 | nt | nt | nt | nt
SMILES | IDH1 mut inh | T cruzi growth-1 | KDM4C inh | T cruzi growth-2 | T cruzi growth-3 | 3T3 cytotox | NIH3T3 tox 2
O=C(O)CCCCCCC(=O)N/N=C/c1cc(Br)cc(Br)c1O | 2 | nt | nt | nt | nt | nt | nt
Cc1ccc(S(=O)(=O)Nc2ccc3c(c2)C(=O)N([C@@H](C)CO)C[C@H](C)[C@H](CN(C)S(=O)(=O)c2cccs2)OCCCC[C@H](C)O3)cc1 | 1 | nt | -3 | nt | nt | nt | nt
CS(=O)(=O)N(CC(=O)Nc1ccccc1-c1ccccc1)c1ccc2c(c1)OCCO2 | 0 | nt | nt | nt | nt | nt | nt
C[C@@H]1CN([C@H](C)CO)C(=O)c2cc(NC(=O)Nc3cccc4ccccc34)ccc2O[C@@H]1CN(C)S(=O)(=O)c1ccc(Cl)cc1 | 0 | 98* | -3 | 107* | 59 | 10 | 49*
CCCC(=O)c1ccc(OCc2nc3ccccc3[nH]2)cc1 | 0 | nt | nt | nt | nt | nt | nt
O=C(C1CCCC1)N1CCCCN2[C@@H](CO)[C@H](c3ccc(C#CC4(O)CCCC4)cc3)[C@@H]2C1 | nt | ? | nt | 98* | 82 | 33 | 44*
COc1ccccc1-c1cnc2c(c1)C(=O)N([C@@H](C)CO)C[C@@H](C)[C@@H](CN(C)C(C)=O)O2 | nt | 12 | 4 | nt | nt | nt | nt
C[C@H](CO)N1C[C@H](C)[C@H](CN(C)C(=O)C2CCCCC2)Oc2cc(Br)ccc2S1(=O)=O | -1 | 30 | -2 | nt | nt | nt | nt
CC(C)C#Cc1ccc2c(c1)O[C@@H](CN(C)C(=O)c1ccccc1)[C@@H](C)CN([C@@H](C)CO)S2(=O)=O | -1 | 80 | -3 | nt | nt | nt | nt
C[C@@H]1CN([C@@H](C)CO)C(=O)c2cc(C#CC3CCCCC3)cnc2O[C@@H]1CN(C)S(=O)(=O)c1ccccc1 | -1 | 111* | 6 | 108* | 56 | 25 | 94*
COc1cc(-c2oc3cc(O)c(OC)c(O)c3c(=O)c2O[C@@H]2O[C@H](CO[C@@H]3O[C@H](CO)[C@@H](O)[C@H](O)[C@H]3O)[C@@H](O)[C@H](O)[C@H]2O[C@@H]2OCC(O)(CO)[C@H]2O)ccc1O (stereo not given in full) | -1 | nt | nt | nt | nt | nt | nt
OC[C@@H]1[C@H](c2ccc(C#Cc3ccccc3F)cc2)[C@H]2CN(Cc3cncnc3)CCCCN12 | nt | 118* | 0 | 103* | 96* | 44* | 105*
O=C(CC1Nc2cccc3cccc(c23)NC1=O)Nc1ccc([N+](=O)[O-])cc1 (stereo not given) | 0 | nt | nt | nt | nt | nt | nt
Cc1noc(C)c1S(=O)(=O)Nc1ccc2c(c1)C(=O)N([C@H](C)CO)C[C@@H](C)[C@H](CN(C)Cc1ccc(C(F)(F)F)cc1)OCCCC[C@H](C)O2 | 1 | 95 | -1 | nt | nt | nt | nt
